MsrA inhibitor = inhibitors of bovine MsrA | purified bovine MsrA, absorbance read-out | inhibition, % at 15.5 µM | hit rate 0.75% among 360,000; in the data active means inhibition above about 4.5%;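 further: 0% = vehicle wells with enzyme and 100% = reference inhibitor wells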
ASAP1 GAP inh = blocks human ASAP1-stimulated Arf1 GTP hydrolysis; inhibition, % at 16.5 µM; hit rate 0.19% among 360,000; Q9ULH1; AID 624377; GDP FP detection; in the data active means inhibition above about 25%;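 further: 0% = vehicle with enzyme and substrate and 100% = no enzyme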
Target sequence (Q9ULH1 325-724 limits assumed): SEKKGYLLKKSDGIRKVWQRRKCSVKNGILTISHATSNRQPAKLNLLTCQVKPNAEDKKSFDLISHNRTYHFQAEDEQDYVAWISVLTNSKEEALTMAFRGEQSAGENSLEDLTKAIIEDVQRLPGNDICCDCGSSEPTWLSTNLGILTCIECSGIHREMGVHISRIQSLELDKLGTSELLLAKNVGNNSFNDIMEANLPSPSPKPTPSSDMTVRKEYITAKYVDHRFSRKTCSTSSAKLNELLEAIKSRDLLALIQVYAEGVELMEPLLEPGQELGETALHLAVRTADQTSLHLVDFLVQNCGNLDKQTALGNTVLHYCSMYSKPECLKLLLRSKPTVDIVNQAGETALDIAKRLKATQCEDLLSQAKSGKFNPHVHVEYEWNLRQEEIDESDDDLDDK
MsrA act = activates bovine MsrA enzyme; purified bovine MsrA, absorbance read-out; activation, % at 10.6 µM; hit rate 0.3% among 360,000; AID 602163; in the data active means activation above about 7.5%;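 further: 0% = vehicle and 100% = reference activator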
ARFGAP1 inhibitor = inhibits rat ARF GTPase activating protein 1 | Q62848 | Arfgap1-stimulated ARF1 GTP hydrolysis, GDP FP detection | inhibition, % at 16.5 µM | hit rate 0.26% among 360,000 | AID 651572;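 active means inhibition above a per-plate limit, mean inhibition of low control wells plus 3 SD, cut at about 25% in these data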;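 further: 0% = DMSO wells with enzyme and 100% = wells lacking Arfgap1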
Target sequence (Q62848 1-136 limits assumed): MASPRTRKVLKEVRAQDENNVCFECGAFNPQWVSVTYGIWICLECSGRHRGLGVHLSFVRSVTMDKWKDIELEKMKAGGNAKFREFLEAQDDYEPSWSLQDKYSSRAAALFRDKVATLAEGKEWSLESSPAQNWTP
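System: truncated rat Arfgap1 GAP domain / Benchmarks: high control wells lacking Arfgap1, low control full reaction with DMSO / Times: compound-enzyme preincubation 20 min, reaction 120 min, detection 60 min, 25 °C / Repeats: one replicate per compound / Also added: human ARF1(Δ1-17)-GTP substrate / Measured by: Tracer-displacement fluorescence polarization with EDTA stop, 620/688 nm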
sPLA2-III inh = Inhibits HGIII-sPLA2 liposome hydrolysis, primary screen | QFRET BODIPY PC-A2 liposome hydrolysis, fluorescence | inhibition, % at 12.2 µM | hit rate 0.56% among 370,000;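 active means inhibition above mean plus 3 SD of compounds lying within the high and low control bounds, cut at about 19% in these data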;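 further: 0% = median of test compound wells and 100% = no enzyme DMSO wells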
NR1D1 modulator = Rev-erb alpha (human) modulation. P20393. Rev-erbα–FITC-DNA binding, fluorescence polarization, 90 min. activity, % at 10 µM. hit rate 0.79% among 370,000. AID 1259318;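 active means activity above about 14%, limit read from the data; passing the limit was not always enough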;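 further: 0% = DMSO wells with 35 nM protein and 100% = DMSO wells with 750 nM protein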
hGIII sPLA2 conf = human GIII-sPLA2 inhibition, confirmation | hit rate 34% among 2,000 | inhibition, % at 12.2 µM | shares compounds with sPLA2-III inh | AID 743280 | recombinant hGIII-sPLA2, BODIPY PC-A2 QFRET fluorescence;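 active means mean inhibition across triplicates above the hit cutoff set in the earlier primary screen, cut at about 19% in these data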;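 further: 0% = enzyme with DMSO and 100% = DMSO wells lacking enzyme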
535nm interf = 535nm fluorescence interference, HGIII-sPLA2 counter-screen | shares compounds with sPLA2-III inh | BODIPY FL product fluorescence interference, QFRET | inhibition, % at 12.2 µM | hit rate 8.5% among 2,000;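 active means average inhibition above the solvent-only control mean plus 3 SD, cut at about 6% in these data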;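 further: 0% = DMSO with substrate plus product and 100% = DMSO with substrate alone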
535nm interf DR = 535nm optical interference dose response, HGIII-sPLA2 counter-screen; shares compounds with sPLA2-III inh; AID 743455; 240 tested, under 10 active; IC50, µM; BODIPY FL product fluorescence interference, cell-free;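 active means IC50 at or below 10 µM; inactive means IC50 above 10 µM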
* marks the source's active call; other numbers are inactive results; · = no result shown. Compounds with a hit are over-represented: about 2.7% of the library has one in this group of screens.

SMILES	MsrA inhibitor	ASAP1 GAP inh	MsrA act	ARFGAP1 inhibitor	sPLA2-III inh	NR1D1 modulator	hGIII sPLA2 conf	535nm interf	others
CCOc1ccc(-n2c(N)c(-c3nc4ccccc4[nH]3)sc2=S)cc1	0.8	3.5	-3.2	8.3	20.4*	3.1	32.8*	1.9	535nm interf DR=>122
CCOc1ccc(-n2c(SCC(=O)Nc3ccc(S(=O)(=O)Nc4cc(C)nc(C)n4)cc3)nnc2-c2ccco2)cc1	·	·	·	·	-35.5	-4.0	·	·
CCCCN(C)C(=O)c1oc(=O)c2ccccc2c1-c1ccc(C)cc1	·	·	·	·	11.0	8.2	·	·
OCCN1CCCC12CCC(c1ccccc1)CC2 (stereo not drawn)	·	·	·	·	2.2	-0.7	·	·
Cc1ccc(C2CC2C(=O)NNC(=S)Nc2cccc(Cl)c2)cc1 (stereo not drawn)	0.6	-11.7	0.5	6.6	22.6*	0.7	-9.3	10.0*
CC(=O)Nc1ccc(NC(=O)c2ccc3sc([C@H]4C[C@H](O)[C@@H](CO)O4)nc3c2)cc1	0.0	2.0	-2.1	3.0	-4.7	-5.8	·	·
COc1ccc(-n2cc(-c3ccccc3)[nH]c2=S)cc1	0.3	7.7	-6.0	6.3	19.3*	5.7	40.6*	2.0	535nm interf DR=>122
COc1ccc(NC(=O)C(=O)N/N=C/c2cccnc2)c(OC)c1	2.1	-3.5	-3.6	13.0	20.0*	-2.5	3.7	-7.3
CCN1C(=O)/C(=C2/C=Cc3ccccc3N2CC)SC1=S	0.5	-3.9	-2.0	-2.9	21.1*	16.4	43.0*	4.7	535nm interf DR=>122
O=C(Nc1cccc(C(=O)O)c1)/C(=C\c1ccccc1)NC(=O)c1ccccc1	2.9	-12.7	-5.2	4.4	3.5	-0.9	·	·
CCN(CC)S(=O)(=O)c1ccc(OC)c(NC(=O)COc2ccc3c(C)cc(=O)oc3c2)c1	1.2	-5.5	-0.8	18.4	8.8	8.0	·	·
Cn1cccc1C(=O)Nc1nc(-c2ccccn2)cs1	0.2	4.1	-3.8	9.3	-1.7	-9.1	·	·
O=C(O)c1ccc(/C=N/Nc2cccc(C(F)(F)F)c2)cc1	2.2	-1.3	-0.9	-15.4	-7.5	-9.7	·	·
Cc1nc(NC(=O)C(C)(C)C)sc1-c1nc(N)sc1-n1cc(-c2ccccc2)nn1	0.3	-7.2	2.9	-3.3	2.6	8.9	·	·
COC(=O)[C@]12C[C@H](CC(=O)N3CCCC3)C(=O)N(Cc3ccc4c(c3)OCO4)C1=C[C@H](C(C)C)O[C@@H]2C1CC1	·	·	·	·	6.2	5.2	·	·
O=[N+]([O-])c1ccc(Cl)cc1N/N=C/c1ccncc1	1.1	-0.7	-4.2	5.0	19.6*	-6.2	9.2	0.6
COc1ccc(NC(=O)C(OC(=O)CNC(=O)c2ccccc2)c2ccccc2)cc1F (stereo not drawn)	·	·	·	·	-13.6	-4.2	·	·
Nc1ccc(C(=O)N/N=C\c2cc(N=Nc3cccc4ccccc34)ccc2O)cc1	2.9	-6.7	-4.9	0.7	34.0*	2.6	37.8*	8.2*
Nc1ccc2c3c(ccc([N+](=O)[O-])c13)CC2	0.8	-8.1	-3.5	0.6	23.0*	4.2	33.9*	6.6*
CCCCC(=O)Nc1ccc(C(=O)NNC(=S)NC(=O)c2cccs2)cc1	2.8	7.5	-0.4	-0.3	23.9*	-2.6	27.9*	-28.0	535nm interf DR=>122
COC(=O)C[C@H]1CC[C@H]2[C@H](COc3ccc(NS(=O)(=O)c4cccc(F)c4)cc3C(=O)N2C)O1	·	·	·	·	1.0	0.7	·	·
O=C(Nc1nc(-c2ccccn2)cs1)c1cc2ccccc2o1	2.2	11.1	-3.1	-8.9	30.6*	-2.0	19.3*	-3.5
COc1cc(NC(=S)N2CCN(c3ccccn3)CC2)c(OC)cc1Cl	0.8	8.0	-12.4	0.2	22.5*	-1.9	15.6	-5.6
CCCC1S/C(=N/N=C/c2cccs2)NC1=O (stereo not drawn)	3.4	-5.7	-5.6	13.5	5.5	1.3	·	·
CC1CCCN(CCCNC(=O)c2coc3nc4ccccc4nc23)C1 (stereo not drawn)	0.4	3.8	0.7	3.7	0.3	4.5	·	·
SMILES	MsrA inhibitor	ASAP1 GAP inh	MsrA act	ARFGAP1 inhibitor	sPLA2-III inh	NR1D1 modulator	hGIII sPLA2 conf	535nm interf	others
COc1cccc(-c2csc(NNC(=O)c3cccs3)n2)c1	-0.3	8.9	-6.8	8.1	22.6*	0.3	44.7*	7.3*
O=C(CNc1cccc(Cl)c1)NNC(=S)NCc1ccccc1	0.0	8.2	-2.1	0.5	26.8*	-0.7	32.2*	-0.9	535nm interf DR=>122
O=c1[nH]n(Cc2ccccc2)c2ccccc12	1.0	1.5	-4.6	8.2	20.3*	-7.3	6.5	-2.5
O=C(NC(=S)NNC(=O)c1ccccc1O)c1cccnc1	1.9	-4.0	3.5	-6.6	33.1*	-0.6	16.1	-4.0
O=C(NC1CCCCN(Cc2cccc(C(F)(F)F)c2)C1=O)c1ccc(Cl)c(Cl)c1 (stereo not drawn)	·	·	·	·	5.4	3.4	·	·
CC(=O)N1c2cc(S(=O)(=O)N3CCN(c4ccccc4F)CC3)c(Br)cc2CC1C (stereo not drawn)	·	·	·	·	-9.2	0.5	·	·
O=C1C(NC(=O)N2c3ccccc3C=Cc3ccccc32)CCCCN1Cc1cccc(C(F)(F)F)c1 (stereo not drawn)	·	·	·	·	-11.4	-0.6	·	·
Cc1ccc(/C=C2\SC(=S)N(Cc3ccccc3)C2=O)o1	-0.4	-6.5	-1.2	6.5	5.8	-0.8	·	·
CN(C)S(=O)(=O)c1cccc(NC(=S)NNC(=O)c2cc3ccccc3cc2O)c1	1.1	16.6	0.6	0.0	37.1*	-3.7	35.9*	13.2*
CCCCC(=O)Nc1ccc(C(=O)NNC(=S)NC(=O)c2ccco2)cc1	2.5	-9.3	-0.9	9.3	19.7*	-0.5	23.6*	-12.9
Cc1ccc(-c2nnc(SCC(=O)Nc3ccc(OCc4ccccc4)cc3)n2-c2ccc(Cl)cc2)cc1	·	·	·	·	0.3	4.2	·	·
Cc1ccc(Cn2c([N+](=O)[O-])cnc2C)cc1	0.8	8.6	-3.1	2.8	21.9*	0.1	8.5	-0.2
CCCCCCCCN1C(=O)[C@@H](CC(=O)NCc2cccc(C(F)(F)F)c2)C[C@@]2(C(=O)OC)C1=C[C@H](C(C)C)O[C@@H]2C1CC1	·	·	·	·	-3.5	1.2	·	·
O=C(Nc1ccc2ccccc2c1)NC1CCCCN(Cc2cccc(Cl)c2)C1=O (stereo not drawn)	·	·	·	·	4.0	2.8	·	·
CC(=O)Nc1nonc1NC(C)=O	-0.9	-5.1	-1.0	4.3	2.4	-3.9	·	·
CCOC(=O)c1ccc(NC(=O)/C=C/c2cccs2)cc1	3.3	10.1	-7.7	1.3	-33.7	6.3	·	·
O=C(CNC(=S)N(Cc1ccccc1)Cc1cccnc1)NC1CCCC1	-0.1	1.1	-13.3	6.3	22.8*	-4.5	3.9	-15.9
NC(c1csc(Nc2ncccn2)n1)C1CCCCC1 (stereo not drawn)	1.9	-22.5	-4.3	-1.0	22.9*	-2.2	3.0	-13.0

Screens (PubChem BioAssay)
